# In ChEMBL document CHEMBL4190234, “Design, synthesis and anticancer activity of new monastrol analogues bearing 1,3,4-oxadiazole moiety” (Eur J Med Chem, 2017):
# Legend:
# MOLT-4 [1] = test: Growth inhibition of human MOLT4 cells at 10 uM incubated for 48 hrs by sulforhodamine B assay relative to control; format: functional; settings: MOLT-4, 48 h, read-out: GI
# Method in brief: (§1)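 Single-dose screen at 10 μM final: cells in RPMI 1640, 5% FBS, 2 mM L-glutamine, plated 5,000–40,000/well, preincubated 24 h at 37°C, 5% CO2; drug 48 h; adherent cells fixed with 10% TCA, suspension cells with 16% TCA; SRB stain, absorbance 515 nm; percentage growth versus untreated control, with time-zero plates.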
# RPMI-8226 = test: Growth inhibition of human RPMI8226 cells at 10 uM incubated for 48 hrs by sulforhodamine B assay relative to control; format: functional; settings: RPMI-8226, 48 h, read-out: GI; method in brief: as §1
# NCI-H226 = test: Growth inhibition of human NCI-H226 cells at 10 uM incubated for 48 hrs by sulforhodamine B assay relative to control; format: functional; settings: NCI-H226, 48 h, read-out: GI; method in brief: as §1
# NCI-H322M = test: Growth inhibition of human NCI-H322M cells at 10 uM incubated for 48 hrs by sulforhodamine B assay relative to control; format: functional; settings: read-out: GI; method in brief: as §1
# KM12 = test: Growth inhibition of human KM12 cells at 10 uM incubated for 48 hrs by sulforhodamine B assay relative to control; format: functional; settings: KM12, 48 h, read-out: GI; method in brief: as §1
# SK-OV-3 = test: Growth inhibition of human SKOV3 cells at 10 uM incubated for 48 hrs by sulforhodamine B assay relative to control; format: functional; settings: SK-OV-3, 48 h, read-out: GI
# Method in brief: (§2)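 NCI single-dose screen: cells grown in RPMI 1640 with 5% FBS and 2 mM L-glutamine, plated at 5,000–40,000 cells/well and preincubated 24 h at 37 °C, 5% CO2. Compounds taken from DMSO stock and tested at final 10 µM for 48 h. Cells fixed with TCA, stained with 0.4% SRB, absorbance read at 515 nm. Percentage growth calculated against untreated controls; controls held DMSO at the same dilution.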
# OVCAR-8 = test: Growth inhibition of human OVCAR8 cells at 10 uM incubated for 48 hrs by sulforhodamine B assay relative to control; format: functional; settings: OVCAR-8, 48 h, read-out: GI; method in brief: as §1
# EKVX = test: Growth inhibition of human EKVX cells at 10 uM incubated for 48 hrs by sulforhodamine B assay relative to control; format: functional; settings: read-out: GI; method in brief: as §1
# MOLT-4 [2] = test: Growth inhibition of human MOLT4 cells incubated for 24 hrs by MTT assay; format: functional, cell-based; settings: MOLT-4, 24 h
# IGROV-1 = test: Growth inhibition of human IGROV1 cells at 10 uM incubated for 48 hrs by sulforhodamine B assay relative to control; format: functional; settings: IGROV-1, 48 h, read-out: GI; method in brief: as §1
# HCC 2998 = test: Growth inhibition of human HCC2998 cells at 10 uM incubated for 48 hrs by sulforhodamine B assay relative to control; format: functional; settings: HCC 2998, 48 h, read-out: GI; method in brief: as §1
# K562 = test: Growth inhibition of human K562 cells at 10 uM incubated for 48 hrs by sulforhodamine B assay relative to control; format: functional; settings: K562, 48 h, read-out: GI; method in brief: as §1
# Malme-3M = test: Growth inhibition of human MALME-3M cells at 10 uM incubated for 48 hrs by sulforhodamine B assay relative to control; format: functional; settings: read-out: GI; method in brief: as §1
# M14 = test: Growth inhibition of human M14 cells at 10 uM incubated for 48 hrs by sulforhodamine B assay relative to control; format: functional; settings: M14, 48 h, read-out: GI; method in brief: as §1
# RXF 393 = test: Growth inhibition of human RXF393 cells at 10 uM incubated for 48 hrs by sulforhodamine B assay relative to control; format: functional; settings: RXF 393, 48 h, read-out: GI; method in brief: as §1
# SN12C = test: Growth inhibition of human SN12C cells at 10 uM incubated for 48 hrs by sulforhodamine B assay relative to control; format: functional; settings: read-out: GI; method in brief: as §2
# PC-3 = test: Growth inhibition of human PC3 cells at 10 uM incubated for 48 hrs by sulforhodamine B assay relative to control; format: functional; settings: PC-3, 48 h, read-out: GI; method in brief: as §1
# MDA-MB-468 = test: Growth inhibition of human MDA-MB-468 cells at 10 uM incubated for 48 hrs by sulforhodamine B assay relative to control; format: functional; settings: MDA-MB-468, 48 h, read-out: GI; method in brief: as §1
# SF-295 = test: Growth inhibition of human SF295 cells at 10 uM incubated for 48 hrs by sulforhodamine B assay relative to control; format: functional; settings: SF-295, 48 h, read-out: GI; method in brief: as §2
# SF-268 = test: Growth inhibition of human SF268 cells at 10 uM incubated for 48 hrs by sulforhodamine B assay relative to control; format: functional; settings: SF-268, 48 h, read-out: GI; method in brief: as §2
# COLO 205 = test: Growth inhibition of human COLO205 cells at 10 uM incubated for 48 hrs by sulforhodamine B assay relative to control; format: functional; settings: COLO 205, 48 h, read-out: GI; method in brief: as §1
# HOP-92 = test: Growth inhibition of human HOP92 cells at 10 uM incubated for 48 hrs by sulforhodamine B assay relative to control; format: functional; settings: HOP-92, 48 h, read-out: GI; method in brief: as §1
# BT-549 = test: Growth inhibition of human BT549 cells at 10 uM incubated for 48 hrs by sulforhodamine B assay relative to control; format: functional; settings: BT-549, 48 h, read-out: GI; method in brief: as §1
# SW-620 = test: Growth inhibition of human SW620 cells at 10 uM incubated for 48 hrs by sulforhodamine B assay relative to control; format: functional; settings: SW-620, 48 h, read-out: GI; method in brief: as §2
# DU-145 = test: Growth inhibition of human DU145 cells at 10 uM incubated for 48 hrs by sulforhodamine B assay relative to control; format: functional; settings: DU-145, 48 h, read-out: GI; method in brief: as §1
# NCI-H460 = test: Growth inhibition of human NCI-H460 cells at 10 uM incubated for 48 hrs by sulforhodamine B assay relative to control; format: functional; settings: NCI-H460, 48 h, read-out: GI; method in brief: as §1
# SK-MEL-5 = test: Growth inhibition of human SK-MEL-5 cells at 10 uM incubated for 48 hrs by sulforhodamine B assay relative to control; format: functional; settings: SK-MEL-5, 48 h, read-out: GI; method in brief: as §2
# HOP-62 = test: Growth inhibition of human HOP62 cells at 10 uM incubated for 48 hrs by sulforhodamine B assay relative to control; format: functional; settings: HOP-62, 48 h, read-out: GI; method in brief: as §1
# OVCAR-3 = test: Growth inhibition of human OVCAR3 cells at 10 uM incubated for 48 hrs by sulforhodamine B assay relative to control; format: functional; settings: OVCAR-3, 48 h, read-out: GI; method in brief: as §1
# A498 = test: Growth inhibition of human A498 cells at 10 uM incubated for 48 hrs by sulforhodamine B assay relative to control; format: functional; settings: A498, 48 h, read-out: GI; method in brief: as §1
# CAKI-1 = test: Growth inhibition of human Caki1 cells at 10 uM incubated for 48 hrs by sulforhodamine B assay relative to control; format: functional; settings: CAKI-1, 48 h, read-out: GI; method in brief: as §1
Structure (SMILES),inhibition of growth at 10 µM (MOLT-4 [1]) [%],inhibition of growth at 10 µM (RPMI-8226) [%],inhibition of growth at 10 µM (NCI-H226) [%],inhibition of growth at 10 µM (NCI-H322M) [%],inhibition of growth at 10 µM (KM12) [%],inhibition of growth at 10 µM (SK-OV-3) [%],inhibition of growth at 10 µM (OVCAR-8) [%],inhibition of growth at 10 µM (EKVX) [%],IC50 (MOLT-4 [2]) [µM],inhibition of growth at 10 µM (IGROV-1) [%],inhibition of growth at 10 µM (HCC 2998) [%],inhibition of growth at 10 µM (K562) [%],inhibition of growth at 10 µM (Malme-3M) [%],inhibition of growth at 10 µM (M14) [%],inhibition of growth at 10 µM (RXF 393) [%],inhibition of growth at 10 µM (SN12C) [%],inhibition of growth at 10 µM (PC-3) [%],inhibition of growth at 10 µM (MDA-MB-468) [%],inhibition of growth at 10 µM (SF-295) [%],inhibition of growth at 10 µM (SF-268) [%],also measured
CCOC(=O)C1=C(C)NC(SCc2nnc(-c3ccc(Cl)cc3)o2)=NC1c1ccc(Br)cc1 (stereo not drawn),91.7,61.6,21.1,13.6,24,18,27.3,28.7,0.086,34.5,< 10,39.3,16.9,26,25,< 10,51.2,41.8,26.4,13.3,inhibition of growth at 10 µM (COLO 205): 22.4%; inhibition of growth at 10 µM (HOP-92): 42.2%; inhibition of growth at 10 µM (BT-549): 20.2%; inhibition of growth at 10 µM (SW-620): < 10%; inhibition of growth at 10 µM (DU-145): 15.7%; inhibition of growth at 10 µM (NCI-H460): 19.6%; inhibition of growth at 10 µM (SK-MEL-5): 48.6%; inhibition of growth at 10 µM (HOP-62): 13.1%; inhibition of growth at 10 µM (OVCAR-3): 22.5%; inhibition of growth at 10 µM (A498): 26.8%; inhibition of growth at 10 µM (CAKI-1): 32.8%
CCOC(=O)C1=C(C)NC(SCc2nnc(-c3ccc(Cl)cc3)o2)=NC1c1cccc(Cl)c1 (stereo not drawn),45,46.4,< 10,< 10,16,29.9,33.7,< 10,1.79,14.6,10.3,27.5,< 10,26.2,< 10,< 10,39.2,< 10,25.5,< 10,inhibition of growth at 10 µM (COLO 205): 29.6%; inhibition of growth at 10 µM (HOP-92): 49%; inhibition of growth at 10 µM (BT-549): 46.9%; inhibition of growth at 10 µM (SW-620): < 10%; inhibition of growth at 10 µM (DU-145): 13.5%; inhibition of growth at 10 µM (NCI-H460): < 10%; inhibition of growth at 10 µM (SK-MEL-5): < 10%; inhibition of growth at 10 µM (HOP-62): 25.1%; inhibition of growth at 10 µM (OVCAR-3): 17.3%; inhibition of growth at 10 µM (A498): < 10%; inhibition of growth at 10 µM (CAKI-1): 35.1%
CCOC(=O)C1=C(C)NC(SCc2nnc(-c3ccc(Cl)cc3)o2)=NC1c1ccc(Cl)cc1 (stereo not drawn),93,64.2,30.1,17.7,30.3,17.4,25.2,19.9,0.623,37.7,20.1,44.2,18.3,30.7,32.3,< 10,51.2,51,25.9,14,inhibition of growth at 10 µM (COLO 205): 20.4%; inhibition of growth at 10 µM (HOP-92): 35.9%; inhibition of growth at 10 µM (BT-549): 24.7%; inhibition of growth at 10 µM (SW-620): 14.1%; inhibition of growth at 10 µM (DU-145): 12.8%; inhibition of growth at 10 µM (NCI-H460): 21.1%; inhibition of growth at 10 µM (SK-MEL-5): 59.1%; inhibition of growth at 10 µM (HOP-62): < 10%; inhibition of growth at 10 µM (OVCAR-3): 29.2%; inhibition of growth at 10 µM (A498): 19.3%; inhibition of growth at 10 µM (CAKI-1): 38.4%
